Published values gathered from unrelated publications.
Action: inhibitor
MAOA: Amine oxidase [flavin-containing] A (MAOA, Homo sapiens, UniProt P21397)
PDE7A: High affinity 3',5'-cyclic-AMP phosphodiesterase 7A (PDE7A, Homo sapiens, UniProt Q13946)
PRMT3: Protein arginine N-methyltransferase 3 (PRMT3, Homo sapiens, UniProt O60678)
TDP1: Tyrosyl-DNA phosphodiesterase 1 (TDP1, Homo sapiens, UniProt Q9NUW8)
LDHA: L-lactate dehydrogenase A chain (LDHA, Homo sapiens, UniProt P00338)

Compound | target | test | system | setting | IC50 [µM]
C[C@@H]1C[C@H]2O[C@@H]2/C=C\C=C\C(=O)Cc2cc(O)cc(O)c2C(=O)O1 | Mitogen-activated protein kinase kinase kinase 7 (MAP3K7, Homo sapiens, UniProt O43318) | enzyme activity, ATP luminescence | – | – | > 10
COc1cc(/C=C/C(=O)N2CCC(Cc3ccccc3)CC2)ccc1OC1CCCCC1 | MAOA | enzyme activity, fluorescence | – | – | 63.9
O=C1NC(=O)/C(=C/c2ccc(OCCNc3nc4c(cnn4C4CCCC4)c(=O)[nH]3)c(F)c2)S1 | PDE7A | enzyme activity | – | – | 0.027
CC(C)C[C@H](NC(=O)[C@H]1O[C@@H]1C(=O)O)C(=O)NCCCCN=C(N)N | Cathepsin S (CTSS, Homo sapiens, UniProt P25774) | enzyme activity | – | – | 0.00174
Nc1ncnc2c1ncn2[C@@H]1O[C@H](CSCCNC(=O)Nc2cccc3ccccc23)[C@@H](O)[C@H]1O | PRMT3 | enzyme activity, fluorescence | – | – | 81
CC(C)(C)OC(=O)N1CCN(C(=O)C(=O)CC(=O)c2cccc(N(Cc3ccccc3)Cc3ccccc3)c2)CC1 | Tyrosine-protein phosphatase non-receptor type 1 (PTPN1, Homo sapiens, UniProt P18031) | enzyme activity, absorbance | – | pH 7 | 9.2
COc1cc2c(OC)nc3c4cc5c(cc4cc(OCCCN(C)C)c3c2cc1OC)OCO5 | TDP1 | enzyme activity, fluorescence | – | – | 1.7
O=c1cc(-c2ccc(O)c(O)c2)oc2cc(O[C@@H]3O[C@H](CO)[C@@H](O)[C@H](O)[C@H]3O)cc(O)c12 | LDHA | enzyme activity | – | pH 7.4 | 139
O=C(Nc1cccc(NS(=O)(=O)c2ccc3oc4cc([N+](=O)[O-])ccc4c3c2)c1)C1(O)CC1 | LDHA | enzyme activity | – | – | 0.757
CN1CCN(c2ccc(Nc3ncc4cc(C#N)c(=O)n(C5CCCC5)c4n3)cc2)CC1 | Serine/threonine-protein kinase MARK2 (MARK2, Homo sapiens, UniProt Q7KZI7) | enzyme activity | – | – | 0.566
COc1cc2c(OC)nc3c4cc5c(cc4cc(OCCCN4CCCC4)c3c2cc1OC)OCO5 | TDP1 | enzyme activity | – | – | 5.5 to 13
C[C@H]1Oc2cc(cnc2N)-c2c(nn(C)c2C#N)CN(C)C(=O)c2ccc(F)cc21 | Focal adhesion kinase 1 (PTK2, Homo sapiens, UniProt Q05397) | enzyme activity, radiometric | – | – | 0.004
O=C(O)CSc1nnc(Br)n1-c1ccc(C2CC2)c2ccccc12 | Broad substrate specificity ATP-binding cassette transporter ABCG2 (ABCG2, Homo sapiens, UniProt Q9UNQ0) | transporter uptake | Caco-2 | 2 h | > 3000
Cc1cnc(-c2ccc(-c3ccc(NC(=O)Nc4c(F)cc(F)cc4F)cc3F)c3c2C(=O)NC3)[nH]1 | High affinity nerve growth factor receptor (NTRK1, Homo sapiens, UniProt P04629) | enzyme activity | – | – | 0.0148
O=c1cc(-c2ccc(O)cc2)oc2c([C@@H]3O[C@H](CO)[C@@H](O)[C@H](O)[C@H]3O)c(O)c([C@@H]3O[C@H](CO)[C@@H](O)[C@H](O)[C@H]3O)c(O)c12 | MAOA | enzyme activity | – | – | 50.2
CC1(C)C(/C=C/C=C2/N(CCCc3ccccc3)c3ccc(Cl)cc3C2(C)C)=[N+](CCCc2ccccc2)c2ccc(Cl)cc21 | PRMT3 | enzyme activity, radiometric | – | – | 1.03
Nc1ncnc2c1ncn2[C@@H]1O[C@H](CSCCNC(=O)Nc2ccccc2)[C@@H](O)[C@H]1O | PRMT3 | enzyme activity, fluorescence | – | – | 1.9
CN(C)CCCN1c2ccccc2Sc2ccc(Cl)cc21 | Glutathione reductase, mitochondrial (GSR, Homo sapiens, UniProt P00390) | enzyme activity, absorbance | – | – | > 100
COc1ccc(C2=NN(C3CCCCCC3)C(=O)[C@@H]3CC=CC[C@H]23)cc1-c1ccc(C(N)=O)cc1 (relative stereo) | PDE7A | enzyme activity | – | – | > 10
